≈ marks a conversion by molar mass, not a printed value.

The term MIC50 denotes an inhibitory concentration at the 50% level, which refers to growth in some studies and to a panel of isolates in others. The low end stands for greater potency, the high end for weaker potency. In general, MIC90 refers to an inhibitory concentration at the 90% level, which refers to growth in some studies and to a panel of isolates in others. A high value points to lower susceptibility. The term MIC denotes the lowest concentration found to suppress growth. Read a low MIC as greater potency.

Holding throughout (assay type): functional
Assay [1] concerns Streptococcus pneumoniae. Put plainly: Antibacterial activity against Streptococcus pneumoniae isolate OC7376 assessed as log reduction in bacterial growth at 2 times MIC measured at 24 hrs by time-kill assay. The procedure, abridged:
(§1)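 Drug was diluted from 50× stocks made in water or acidified water. Samples were taken at 6 and 24 h and serially diluted onto TSA-5% sheep blood plates. Plates were incubated 20–24 h at 37°C in 5% CO2 before counting CFU. Log10 titer change is given relative to the starting inoculum.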

Assay [2] concerns Streptococcus pneumoniae. As to the kind of experiment: Ratio of Moxifloxacin MIC90 to compound MIC90 for ciprofloxacin-resistant Streptococcus pneumoniae.
In another assay the test system is Escherichia coli. As to the kind of experiment: Antibacterial activity against ciprofloxacin-susceptible, -intermediate Escherichia coli by broth microdilution method. Background: Broth dilution looks for growth in wells or tubes with falling amounts of substance.
Assay [3] has as its system Staphylococcus aureus. As to the kind of experiment: Antibacterial activity against methicillin-resistant Staphylococcus aureus isolate OC8525 harboring wild type quinolone resistance-determining region assessed as log reduction in bacterial growth at 4 times MIC measured at 24 hrs by time-kill assay. The method, boiled down: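 Time-kill in cation-adjusted Mueller-Hinton broth. […] Samples were taken up to 24 h, serially diluted onto TSA and counted after 20–24 h at 37°C. Result is log10 decrease at 24 h from the starting inoculum; detection limit 100 CFU.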

Assay [4] deals with Streptococcus pneumoniae. As to the kind of experiment: Antibacterial activity against Streptococcus pneumoniae isolate OC6610 assessed as log reduction in bacterial growth at 2 times MIC measured at 24 hrs by time-kill assay. The procedure, abridged: as §1
Assay [5] deals with Staphylococcus aureus. Put plainly: Antibacterial activity against methicillin-resistant Staphylococcus aureus isolate OC11696 assessed as log reduction in bacterial growth at 4 times MIC measured at 24 hrs by time-kill assay. The method, boiled down:
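Overnight MRSA cultures were diluted into fresh cation-adjusted Mueller-Hinton broth to about 5 × 10^6 CFU/ml. […] Samples were plated serially diluted on trypticase soy agar, and CFU were counted after 20-24 h at 37°C. Value is the log10 decrease at 24 h from the starting inoculum; detection limit 100 CFU.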

The subject of assay [6] is Streptococcus pneumoniae. Put plainly: Antibacterial activity against Streptococcus pneumoniae isolate OC7348 assessed as log reduction in bacterial growth at 2 times MIC measured at 24 hrs by time-kill assay. The procedure, abridged: as §1
Assay [7] deals with Staphylococcus aureus. As to the kind of experiment: Antibacterial activity against methicillin-resistant Staphylococcus aureus isolate OC8532 harboring wild type quinolone resistance-determining region by agar dilution method. The procedure, abridged: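 CLSI agar dilution MIC on cation-adjusted Mueller-Hinton medium. These were the MIC values used for the resistance studies, and CLSI quality-control strains were included as appropriate.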

In assay [8] the test system is Staphylococcus aureus. As to the kind of experiment: Antibacterial activity against methicillin-resistant Staphylococcus aureus isolate OC8530 harboring gyrA S84L and parC I143V mutant gene by broth microdilution method. The method, boiled down: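 CLSI M07-A7 broth microdilution MIC in cation-adjusted Mueller-Hinton medium. For S. pneumoniae the medium was supplemented with 5% lysed horse blood. CLSI quality-control strains were included as appropriate.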

The next assay relates to Enterococcus faecium. Put plainly: Antibacterial activity against Enterococcus faecium by broth microdilution method. The method, boiled down: (§2)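 MICs by CLSI M07-A7 broth microdilution in cation-adjusted Mueller-Hinton medium. For S. pneumoniae the medium was supplemented with 5% lysed horse blood. CLSI quality control strains were run alongside as appropriate.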
The test system of assay [9] is Staphylococcus epidermidis. As to the kind of experiment: Antibacterial activity against methicillin-susceptible Staphylococcus epidermidis by broth microdilution method.
Assay [10] deals with Staphylococcus aureus. Put plainly: Antibacterial activity against methicillin-resistant Staphylococcus aureus isolate OC4222 harboring gyrA S84L and parC S80F mutant gene by broth microdilution method. The method, boiled down:
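CLSI M07-A7 broth microdilution MIC. Medium was cation-adjusted Mueller-Hinton broth. For S. pneumoniae it was Mueller-Hinton supplemented with 5% lysed horse blood. CLSI quality-control strains were included as appropriate.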

A further assay relates to Streptococcus pyogenes. As to the kind of experiment: Antibacterial activity against Streptococcus pyogenes by broth microdilution method. The procedure, abridged: as §2

On to `COc1c(N2CCC/C(=C(\F)CN)C2)c(F)cc2c(=O)c(C(=O)O)cn(C3CC3)c12` [ACORAFLOXACIN], for which the deltalog10CFU/ml in the assay with Streptococcus pneumoniae [1] came out at 6.8; in the assay with Staphylococcus aureus [3], 5; in the assay on Streptococcus pneumoniae [4], 5; in the assay on Staphylococcus aureus [5] it was 6.5; in the assay with Streptococcus pneumoniae [6] it was 7. The Ratio with Streptococcus pneumoniae [2] is 9. Besides, the MIC50 with Escherichia coli worked out at 0.06 µg/mL (≈ 0.143 µM); in the assay with Enterococcus faecium, 0.5 µg/mL (≈ 1.19 µM); in [9], 0.015 µg/mL (≈ 0.0358 µM); with Streptococcus pyogenes it was 0.008 µg/mL (≈ 0.0191 µM). Further, the MIC90 in the assay on Escherichia coli turned out to be 0.25 µg/mL (≈ 0.596 µM); with Enterococcus faecium it was 4 µg/mL (≈ 9.54 µM); in assay [9] it was 0.015 µg/mL (≈ 0.0358 µM); against Streptococcus pyogenes, 0.015 µg/mL (≈ 0.0358 µM). Moreover, the minimum inhibitory concentration (MIC) is 0.008 µg/mL (≈ 0.0191 µM) against Staphylococcus aureus [7], 0.25 µg/mL (≈ 0.596 µM) with Staphylococcus aureus [8], 0.5 µg/mL (≈ 1.19 µM) against Staphylococcus aureus [10] and 0.008 µg/mL (≈ 0.0191 µM) against Streptococcus pyogenes.
